Rows were chosen to be rich in hits. Some 1.7% of all compounds tested hit in one or more screens of this group.
DNMT1 inh = blocks human DNA methyltransferase DNMT1 | inhibition (reported as % activation of signal), % at 10 µM | DNMT1 molecular beacon, Hinp1I cleavage, fluorescence | 0.83% of 360,000 active | P26358; in the data active means inhibition above about 50%
LMPTP inh = LMPTP (human) inhibition; recombinant LMPTP-A, OMFP fluorogenic substrate, fluorescence intensity; inhibition, % at 20 µM; 0.22% of 360,000 active; AID 651560;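 active means compounds that cut the enzyme signal by at least half of the control window in the single-dose screen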
Target sequence (P24666 whole entry, looked up): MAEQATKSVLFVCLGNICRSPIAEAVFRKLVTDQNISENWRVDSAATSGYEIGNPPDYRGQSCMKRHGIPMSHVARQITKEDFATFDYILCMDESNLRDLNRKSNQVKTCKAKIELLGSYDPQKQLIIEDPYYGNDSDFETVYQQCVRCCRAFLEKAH
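Assay system: LMPTP-A phosphatase enzyme | Input: 0.625 nM enzyme | Also added: Fluorogenic phosphatase substrate OMFP at 400 µM final | Compound dosing: One test concentration per compound, 20 µM, with 3% DMSO overall | Schedule: 50 min enzyme reaction at room temperature, protected from light | Signal: Fluorescence intensity | Benchmarks: no-enzyme and uninhibited controls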
STEP block = inhibitors of human striatal-enriched phosphatase STEP; inhibition, % at 20 µM; recombinant STEP, OMFP fluorogenic substrate, fluorescence; AID 588621; 0.25% of 360,000 active;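 active means inhibition at 20 µM, scaled per plate between control wells, above about 37%, limit read from the data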
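System: isolated STEP enzyme; schedule: 20 min enzyme reaction at room temperature, protected from light; medium: Bis-Tris buffer pH 6.0, 2.5 mM DTT, 0.005% Tween 20; signal: fluorescence, 480/540 nm; dosing: single compound dose of 20 µM, 1% DMSO final; also added: OMFP substrate, 25 µM final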
Scp-1 inhibitor = inhibitors of human Scp-1 phosphatase; AID 493091; 0.88% of 340,000 active; inhibition, % at 20 µM; Recombinant Scp1, phosphopeptide, malachite green phosphate absorbance;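 active means inhibition above about 50% at 20 µM, limit read from the data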
Target sequence (Q9GZU7 76-261 limits assumed): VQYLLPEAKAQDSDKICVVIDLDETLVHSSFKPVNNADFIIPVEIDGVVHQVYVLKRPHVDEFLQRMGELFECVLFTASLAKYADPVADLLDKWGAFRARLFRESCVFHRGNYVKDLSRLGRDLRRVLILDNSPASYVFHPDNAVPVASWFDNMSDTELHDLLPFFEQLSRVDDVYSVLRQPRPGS
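Test system: SCP-1 phosphatase catalytic domain, residues 76-261 | Compound dosing: One concentration, 20 µM, with 1.0% DMSO | Schedule: 45 min room-temperature reaction, 5 min colour, 30 min stabiliser | Detection: Absorbance at 630 nm | Read-out basis: % inhibition of SCP-1 phosphate liberation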
SUMO1-SIM PPI = modulators of human SUMO1-mediated protein-protein interactions; P63165; SUMO1 binding to a labelled peptide, TR-FRET, 1 h; inhibition, % at 20 µM; 0.33% of 360,000 active; AID 602429; in the data active means inhibition above about 37%
Target sequence (P63165 whole entry, looked up): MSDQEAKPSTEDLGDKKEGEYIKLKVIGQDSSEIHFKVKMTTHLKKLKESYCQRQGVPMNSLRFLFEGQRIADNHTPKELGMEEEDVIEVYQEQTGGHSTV
Scp-1 conf = Scp-1 (human) inhibition, single-dose confirmed; shares compounds with Scp-1 inhibitor; recombinant SCP-1 catalytic domain, phosphate release, malachite green absorbance; inhibition, % at 20 µM; 61% of 2,500 active
MG interference = counter-screen for Scp-1 inhibitors: colorimetric interference. shares compounds with Scp-1 inhibitor. Colorimetric interference counterscreen, malachite green absorbance 630 nm. apparent inhibition (interference), % at 20 µM. 2,500 tested, under 10 active;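 further: compounds added after enzyme reaction finished so only phosphate colour detection is probed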
Scp-1 Tm shift = validation of human Scp-1 inhibitors by thermal shift binding; shares compounds with Scp-1 inhibitor; Recombinant SCP1, Sypro Orange thermal shift Tm; 25% of 1,500 active; thermal shift relative to vanadate control, % at 40 µM;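 active means substances whose mean melting-temperature shift, as a percentage of the reference inhibitor's shift, reaches about 5.3%, limit read from the data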
A number is an active result; - = inactive; . = not tested or not shown.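 How the source made its calls, unless noted: active means inhibition of at least 30% at 20 µM; inactive means the rest.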

SMILES	DNMT1 inh	LMPTP inh	STEP block	Scp-1 inhibitor	SUMO1-SIM PPI	Scp-1 conf	MG interference	others
Cc1nnsc1-c1c(C(=O)O)c(C)nn1-c1ccc(OC(F)(F)F)cc1	-	-	-	91	-	-	-
CC(C)N(C)CCOC(=O)c1ccccc1Cl	-	-	-	-	-	.	.
Cn1c(=O)[nH]c(=O)c2c1nc(SCCN1CCCCC1)n2Cc1ccccc1	-	-	-	-	-	.	.
CCSc1ccc(C(=O)NCC(=O)O)cc1	-	-	-	-	-	.	.
COc1ccc(C(c2nnnn2-c2ccc3c(c2)OCCO3)N2CCN(C/C=C/c3ccccc3)CC2)cc1 (configuration not stated)	-	-	-	.	-	.	.
CN(C)C(=O)COC(=O)c1ccc(S(=O)(=O)NCc2ccco2)cc1	-	-	-	75	-	54	-	Scp-1 Tm shift=-
C[N+]1(CN2C(=O)C3C4C=CC(C4)C3C2=O)CCCCC1 (configuration not stated)	-	-	-	103	-	89	-	Scp-1 Tm shift=-
CS/C(=N\S(=O)(=O)c1cccs1)Nc1ccc(F)cc1	-	-	-	-	-	.	.
Cc1ccc2nc3c(cc(C(=O)NCc4ccco4)c(=N)n3Cc3ccco3)c(=O)n2c1	-	-	-	69	-	-	-
C=CCN(c1nc(C)cc(OC)n1)S(=O)(=O)c1ccccc1	-	-	-	-	-	.	.
CC(C)c1cc(C(=O)NC2CCCCC2)no1	-	-	-	72.8	-	-	-
O=C(NCc1ccco1)c1ccc2c(=O)n(Cc3ccco3)c(SCC(=O)N3CCCC3)nc2c1	-	-	-	100.6	-	70.0	-	Scp-1 Tm shift=-
COc1ccc(CNC(=O)C2(C)Cc3c(-c4ccc5c(c4)OCO5)ccnc3O2)cc1OC (configuration not stated)	-	-	-	.	-	.	.
Fc1cc(F)cc(-c2c(-c3ccccc3)ncc3ccc(F)cc23)c1	-	-	-	85.1	-	38.4	-	Scp-1 Tm shift=-
O=C(C[C@H]1C/C=C\C[C@@H](Cc2ccc(F)cc2)C(=O)O[C@@H](c2ccccc2)CNC1=O)N[C@@H](CO)Cc1ccccc1	-	-	-	-	-	.	.
Cc1ccc(NC(=O)CN2C(=O)S/C(=C\c3cc(C)n(-c4ccc(C(=O)O)cc4)c3C)C2=O)cc1	-	-	-	-	-	.	.
CC1CCc2sc(C(=O)NNC(=S)NC3CC3)cc2C1 (configuration not stated)	-	-	-	-	-	.	.
C[C@H](CO)N1C[C@H](C)[C@@H](CN(C)C(=O)Nc2ccc3c(c2)OCO3)Oc2ccc(NS(=O)(=O)c3cn(C)cn3)cc2C1=O	-	-	-	68.9	-	-	-
C/C(CC(=O)NC1CCCCC1)=N\NC(=O)Cc1ccc(-c2ccccc2)cc1	-	-	-	69	-	86	-	Scp-1 Tm shift=-
COc1ccc(/C=C(\C#N)C(=O)Nc2ccc3[nH]c(=O)[nH]c3c2)cc1	-	-	-	110.8	-	65.7	-	Scp-1 Tm shift=-
O=C(NCCc1ccccc1)c1ccc(S(=O)(=O)N2CCCC2)cc1	-	-	-	-	-	.	.
Cc1cc(C)c2nc(NC(=O)C3CSC4(C)CCC(=O)N34)sc2c1 (configuration not stated)	-	-	-	-	-	.	.
COc1ccc(CC(=O)NNC(=O)COc2ccc3ccccc3c2)cc1	-	-	-	57	-	52	-	Scp-1 Tm shift=-
CC1CC(C)CN(C(=O)COC(=O)/C=C/c2ccco2)C1 (configuration not stated)	-	-	-	59	-	48	-	Scp-1 Tm shift=-
COc1ccccc1CNC(=O)COC(=O)c1cc(C)nc2ccccc12	-	-	-	-	-	.	.
SMILES	DNMT1 inh	LMPTP inh	STEP block	Scp-1 inhibitor	SUMO1-SIM PPI	Scp-1 conf	MG interference	others
CC(=O)COc1coc(CN2CCN(c3ccc(F)cc3)CC2)cc1=O	-	-	-	51	-	-	-
COc1cc2cnc(-c3ccccc3)c(-c3cccc(C(F)(F)F)c3)c2cc1OC	-	-	-	52.6	-	-	-
CN(C(=O)COC(=O)COc1ccc(Cl)cc1Cl)c1c(N)n(Cc2ccccc2)c(=O)[nH]c1=O	-	-	-	-	-	.	.
Cc1csc2ncc(C(=O)N3CCc4ccccc43)c(=O)n12	-	-	-	-	-	.	.
COc1ccccc1N1CCN(C(=O)c2ccc3[nH]c4c(c3c2)CCCC4)CC1	-	-	-	-	-	.	.
CCC(=O)c1ccc(OCC(=O)Nc2cc(S(=O)(=O)N3CCCCC3)ccc2N2CCN(CC)CC2)cc1	-	-	-	106	-	-	-
Cc1ccc(-c2nc3ccccc3o2)cc1NC(=S)NC(=O)c1cc2ccccc2o1	-	-	-	-	-	.	.
O=C1CCCN1CCCNS(=O)(=O)c1ccc(Br)cc1	-	-	-	-	-	.	.
COc1cccc(C(O)c2nc(-c3ccc(Cl)cc3)cs2)c1 (configuration not stated)	-	-	-	.	-	.	.
O=C(O)C(C(O)c1ccccc1)[n+]1ccccc1 (configuration not stated)	-	-	-	-	-	.	.
CCOC(=O)C1=C(C)N=c2s/c(=C\c3cccc(OCC(=O)O)c3)c(=O)n2C1c1ccccc1OC (configuration not stated)	-	-	-	61	-	33	-	Scp-1 Tm shift=5.8
CCc1oc2ccccc2c1C(=O)CCN1CCCCC1	-	-	-	57.5	-	-	-
CC(=O)N(CCCCN1C(=O)c2ccccc2C1=O)c1ccc(C)cc1	-	-	-	-	-	.	.
Cc1ccccc1NC(=O)COC(=O)COc1ccc2ccc(=O)oc2c1	-	-	-	.	-	.	.
O=C1/C(=C\c2cccc([N+](=O)[O-])c2O)SC(=S)N1Cc1ccccc1	-	-	-	73.3	-	-	-
CCOn1c(=O)c(-c2cccc3ccccc23)[n+]([O-])c2ccccc21	-	-	-	57.7	-	-	-
O=C(CSc1nc(=O)n(CCCN2CCOCC2)c2c1CCC2)Nc1ccccc1F	-	-	-	-	-	.	.
Cc1cc(C)n2cc(CSc3nnc(-c4ccccc4)o3)nc2n1	-	-	-	80	-	-	-
Cc1cc(C)cc(NC(=O)c2ccc(NC(=O)c3ccco3)cc2)c1	-	-	-	-	-	.	.
CN(/N=C/c1ccncc1)C1=NCCN1	-	-	-	85.5	-	-	-
O=C(NCc1ccc(F)cc1)Nc1nnc([C@H]2C[C@H](O)[C@@H](CO)O2)s1	-	-	-	.	-	.	.

Compound activity deposited in PubChem BioAssay by Sanford-Burnham Center for Chemical Genomics.
